According to ChEMBL document CHEMBL3044834, “Novel protoporphyrinogen oxidase inhibitors: 3H-pyrazolo[3,4-d][1,2,3]triazin-4-one derivatives” (J Agric Food Chem, 2008):

Legend:
Assay type in all cases: functional
[1] = system: Brassica rapa subsp. oleifera; assay: Herbicidal activity against Brassica rapa subsp. oleifera assessed as inhibition of fresh weed plant weight at 1500 g/ha using post-emergence treatment protocol
Procedure, shortened: (§1)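 Test compounds made up as emulsions by dissolving in 100 µL N,N-dimethylformamide, then adding a little Tween 20 and water. For post-emergence, weed seedlings at one leaf and one stem were sprayed at the same rates as the pre-emergence test. Fresh weight was recorded 15 days after treatment and expressed as percent inhibition versus controls. All treatments were run in triplicate.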

[2] = system: Echinochloa crus-galli; assay: Herbicidal activity against Echinochloa crus-galli (barnyard grass) assessed as inhibition of fresh weed plant weight at 375 g/ha using post-emergence treatment protocol; procedure, shortened: as §1
[3] = system: Echinochloa crus-galli; assay: Herbicidal activity against Echinochloa crus-galli (barnyard grass) assessed as inhibition of fresh weed plant weight at 750 g/ha using pre-emergence treatment protocol
[4] = system: Echinochloa crus-galli; assay: Herbicidal activity against Echinochloa crus-galli (barnyard grass) assessed as inhibition of fresh weed plant weight at 187.5 g/ha using pre-emergence treatment protocol; procedure, shortened: as §1
[5] = system: Digitaria sanguinalis; assay: Herbicidal activity against Digitaria sanguinalis (hairy crabgrass) assessed as inhibition of fresh weed plant weight at 375 g/ha using pre-emergence treatment protocol
[6] = system: Echinochloa crus-galli; assay: Herbicidal activity against Echinochloa crus-galli (barnyard grass) assessed as inhibition of fresh weed plant weight at 375 g/ha using pre-emergence treatment protocol; procedure, shortened: as §1
[7] = system: Digitaria sanguinalis; assay: Herbicidal activity against Digitaria sanguinalis (hairy crabgrass) assessed as inhibition of fresh weed plant weight at 750 g/ha using pre-emergence treatment protocol
[8] = system: Echinochloa crus-galli; assay: Herbicidal activity against Echinochloa crus-galli (barnyard grass) assessed as inhibition of fresh weed plant weight at 750 g/ha using post-emergence treatment protocol; procedure, shortened: as §1
[9] = system: Amaranthus retroflexus; assay: Herbicidal activity against Amaranthus retroflexus assessed as inhibition of fresh weed plant weight at 750 g/ha using post-emergence treatment protocol; procedure, shortened: as §1
[10] = system: Brassica rapa subsp. oleifera; assay: Herbicidal activity against Brassica rapa subsp. oleifera assessed as inhibition of fresh weed plant weight at 93.75 g/ha using pre-emergence treatment protocol
[11] = system: Amaranthus retroflexus; assay: Herbicidal activity against Amaranthus retroflexus assessed as inhibition of fresh weed plant weight at 187.5 g/ha using pre-emergence treatment protocol
[12] = system: Amaranthus retroflexus; assay: Herbicidal activity against Amaranthus retroflexus assessed as inhibition of fresh weed plant weight at 1500 g/ha using post-emergence treatment protocol; procedure, shortened: as §1
[13] = system: Echinochloa crus-galli; assay: Herbicidal activity against Echinochloa crus-galli (barnyard grass) assessed as inhibition of fresh weed plant weight at 1500 g/ha using post-emergence treatment protocol; procedure, shortened: as §1
[14] = system: Digitaria sanguinalis; assay: Herbicidal activity against Digitaria sanguinalis (hairy crabgrass) assessed as inhibition of fresh weed plant weight at 1500 g/ha using pre-emergence treatment protocol
[15] = system: Digitaria sanguinalis; assay: Herbicidal activity against Digitaria sanguinalis (hairy crabgrass) assessed as inhibition of fresh weed plant weight at 375 g/ha using post-emergence treatment protocol; procedure, shortened: as §1
[16] = system: Amaranthus retroflexus; assay: Herbicidal activity against Amaranthus retroflexus assessed as inhibition of fresh weed plant weight at 93.75 g/ha using post-emergence treatment protocol; procedure, shortened: as §1
[17] = system: Brassica rapa subsp. oleifera; assay: Herbicidal activity against Brassica rapa subsp. oleifera assessed as inhibition of fresh weed plant weight at 375 g/ha using pre-emergence treatment protocol
[18] = system: Echinochloa crus-galli; assay: Herbicidal activity against Echinochloa crus-galli (barnyard grass) assessed as inhibition of fresh weed plant weight at 1500 g/ha using pre-emergence treatment protocol
[19] = system: Amaranthus retroflexus; assay: Herbicidal activity against Amaranthus retroflexus assessed as inhibition of fresh weed plant weight at 1500 g/ha using pre-emergence treatment protocol
[20] = system: Brassica rapa subsp. oleifera; assay: Herbicidal activity against Brassica rapa subsp. oleifera assessed as inhibition of fresh weed plant weight at 750 g/ha using pre-emergence treatment protocol
[21] = system: Amaranthus retroflexus; assay: Herbicidal activity against Amaranthus retroflexus assessed as inhibition of fresh weed plant weight at 93.75 g/ha using pre-emergence treatment protocol
[22] = system: Brassica rapa subsp. oleifera; assay: Herbicidal activity against Brassica rapa subsp. oleifera assessed as inhibition of fresh weed plant weight at 187.5 g/ha using pre-emergence treatment protocol
[23] = system: Digitaria sanguinalis; assay: Herbicidal activity against Digitaria sanguinalis (hairy crabgrass) assessed as inhibition of fresh weed plant weight at 750 g/ha using post-emergence treatment protocol; procedure, shortened: as §1
[24] = system: Digitaria sanguinalis; assay: Herbicidal activity against Digitaria sanguinalis (hairy crabgrass) assessed as inhibition of fresh weed plant weight at 187.5 g/ha using pre-emergence treatment protocol
[25] = system: Brassica rapa subsp. oleifera; assay: Herbicidal activity against Brassica rapa subsp. oleifera assessed as inhibition of fresh weed plant weight at 1500 g/ha using pre-emergence treatment protocol
[26] = system: Digitaria sanguinalis; assay: Herbicidal activity against Digitaria sanguinalis (hairy crabgrass) assessed as inhibition of fresh weed plant weight at 187.5 g/ha using post-emergence treatment protocol; procedure, shortened: as §1
[27] = system: Brassica rapa subsp. oleifera; assay: Herbicidal activity against Brassica rapa subsp. oleifera assessed as inhibition of fresh weed plant weight at 375 g/ha using post-emergence treatment protocol; procedure, shortened: as §1
[28] = system: Brassica rapa subsp. oleifera; assay: Herbicidal activity against Brassica rapa subsp. oleifera assessed as inhibition of fresh weed plant weight at 93.75 g/ha using post-emergence treatment protocol; procedure, shortened: as §1
[29] = system: Amaranthus retroflexus; assay: Herbicidal activity against Amaranthus retroflexus assessed as inhibition of fresh weed plant weight at 375 g/ha using post-emergence treatment protocol; procedure, shortened: as §1
[30] = system: Digitaria sanguinalis; assay: Herbicidal activity against Digitaria sanguinalis (hairy crabgrass) assessed as inhibition of fresh weed plant weight at 1500 g/ha using post-emergence treatment protocol; procedure, shortened: as §1
[31] = system: Digitaria sanguinalis; assay: Herbicidal activity against Digitaria sanguinalis (hairy crabgrass) assessed as inhibition of fresh weed plant weight at 93.75 g/ha using post-emergence treatment protocol; procedure, shortened: as §1
[32] = system: Amaranthus retroflexus; assay: Herbicidal activity against Amaranthus retroflexus assessed as inhibition of fresh weed plant weight at 187.5 g/ha using post-emergence treatment protocol; procedure, shortened: as §1
[33] = system: Brassica rapa subsp. oleifera; assay: Herbicidal activity against Brassica rapa subsp. oleifera assessed as inhibition of fresh weed plant weight at 750 g/ha using post-emergence treatment protocol; procedure, shortened: as §1
[34] = system: Amaranthus retroflexus; assay: Herbicidal activity against Amaranthus retroflexus assessed as inhibition of fresh weed plant weight at 375 g/ha using pre-emergence treatment protocol
[35] = system: Brassica rapa subsp. oleifera; assay: Herbicidal activity against Brassica rapa subsp. oleifera assessed as inhibition of fresh weed plant weight at 187.5 g/ha using post-emergence treatment protocol; procedure, shortened: as §1
[36] = system: Amaranthus retroflexus; assay: Herbicidal activity against Amaranthus retroflexus assessed as inhibition of fresh weed plant weight at 750 g/ha using pre-emergence treatment protocol; procedure, shortened: as §1
[37] = system: Digitaria sanguinalis; assay: Herbicidal activity against Digitaria sanguinalis (hairy crabgrass) assessed as inhibition of fresh weed plant weight at 93.75 g/ha using pre-emergence treatment protocol
[38] = system: Echinochloa crus-galli; assay: Herbicidal activity against Echinochloa crus-galli (barnyard grass) assessed as inhibition of fresh weed plant weight at 93.75 g/ha using post-emergence treatment protocol; procedure, shortened: as §1
[39] = system: Echinochloa crus-galli; assay: Herbicidal activity against Echinochloa crus-galli (barnyard grass) assessed as inhibition of fresh weed plant weight at 93.75 g/ha using pre-emergence treatment protocol
[40] = system: Echinochloa crus-galli; assay: Herbicidal activity against Echinochloa crus-galli (barnyard grass) assessed as inhibition of fresh weed plant weight at 187.5 g/ha using post-emergence treatment protocol; procedure, shortened: as §1

Compound | inhibition at 1500 g/ha [1] [%] | inhibition at 375 g/ha [2] [%] | inhibition at 750 g/ha [3] [%] | inhibition at 187.5 g/ha [4] [%] | inhibition at 375 g/ha [5] [%] | inhibition at 375 g/ha [6] [%] | inhibition at 750 g/ha [7] [%] | inhibition at 750 g/ha [8] [%] | inhibition at 750 g/ha [9] [%] | inhibition at 187.5 g/ha [11] [%] | inhibition at 1500 g/ha [12] [%] | inhibition at 1500 g/ha [13] [%] | inhibition at 1500 g/ha [14] [%] | inhibition at 375 g/ha [15] [%] | inhibition at 375 g/ha [17] [%] | inhibition at 1500 g/ha [18] [%] | inhibition at 1500 g/ha [19] [%] | inhibition at 750 g/ha [20] [%] | inhibition at 187.5 g/ha [22] [%] | inhibition at 750 g/ha [23] [%] | also measured
C#CCN1C(=O)COc2cc(F)c(-n3nnc4nn(CC=C)cc4c3=O)cc21 | 70.9 | 17.6 | 95.7 | 13.3 | 24.5 | 49.1 | 67.4 | 23.6 | 100 | 100 | 100 | 38.7 | 80.7 | 0 | 100 | 100 | 100 | 100 | 90.8 | 0 | inhibition at 93.75 g/ha [10]: 26%; inhibition at 93.75 g/ha [16]: 30.6%; inhibition at 93.75 g/ha [21]: 100%; inhibition at 187.5 g/ha [24]: 16.3%; inhibition at 1500 g/ha [25]: 100%; inhibition at 187.5 g/ha [26]: 0%; inhibition at 375 g/ha [27]: 38.9%; inhibition at 93.75 g/ha [28]: 0%; inhibition at 375 g/ha [29]: 48.8%; inhibition at 1500 g/ha [30]: 32.7%; inhibition at 93.75 g/ha [31]: 0%; inhibition at 187.5 g/ha [32]: 40.5%; inhibition at 750 g/ha [33]: 50.4%; inhibition at 375 g/ha [34]: 100%; inhibition at 187.5 g/ha [35]: 0%; inhibition at 750 g/ha [36]: 100%; inhibition at 93.75 g/ha [37]: 6.1%; inhibition at 93.75 g/ha [38]: 12.1%; inhibition at 93.75 g/ha [39]: 3.5%; inhibition at 187.5 g/ha [40]: 14.7%
C=CCN1C(=O)COc2cc(F)c(-n3nnc4nn(CC=C)cc4c3=O)cc21 | 95.6 | 17.2 | 89.7 | 18.2 | 40.8 | 27.9 | 75.5 | 18.1 | 100 | 100 | 100 | 30.8 | 90 | 0 | 100 | 100 | 100 | 100 | 95.9 | 0 | inhibition at 93.75 g/ha [10]: 51.2%; inhibition at 93.75 g/ha [16]: 28.9%; inhibition at 93.75 g/ha [21]: 100%; inhibition at 187.5 g/ha [24]: 16.3%; inhibition at 1500 g/ha [25]: 100%; inhibition at 187.5 g/ha [26]: 0%; inhibition at 375 g/ha [27]: 60.8%; inhibition at 93.75 g/ha [28]: 10.2%; inhibition at 375 g/ha [29]: 83.5%; inhibition at 1500 g/ha [30]: 0%; inhibition at 93.75 g/ha [31]: 0%; inhibition at 187.5 g/ha [32]: 45.5%; inhibition at 750 g/ha [33]: 88.5%; inhibition at 375 g/ha [34]: 100%; inhibition at 187.5 g/ha [35]: 12.3%; inhibition at 750 g/ha [36]: 100%; inhibition at 93.75 g/ha [37]: 6.1%; inhibition at 93.75 g/ha [38]: 0%; inhibition at 93.75 g/ha [39]: 8.2%; inhibition at 187.5 g/ha [40]: 2.8%
C#CCOc1cc(-n2nnc3nn(CC=C)cc3c2=O)c(F)cc1Cl | 70.3 | 0.5 | 19.5 | 0 | 6.5 | 0 | 47.8 | 9.3 | 100 | 41 | 100 | 20.3 | 79.6 | 8.3 | 25.4 | 40.9 | 100 | 37.3 | 16.4 | 13.9 | inhibition at 187.5 g/ha [24]: 2.2%; inhibition at 1500 g/ha [25]: 65.8%; inhibition at 187.5 g/ha [26]: 0%; inhibition at 375 g/ha [27]: 18.9%; inhibition at 375 g/ha [29]: 100%; inhibition at 1500 g/ha [30]: 36.1%; inhibition at 187.5 g/ha [32]: 22%; inhibition at 750 g/ha [33]: 36.6%; inhibition at 375 g/ha [34]: 90.2%; inhibition at 187.5 g/ha [35]: 2.9%; inhibition at 750 g/ha [36]: 93.4%; inhibition at 187.5 g/ha [40]: 0%
